For data set [1], the system named is Calvarial osteoblast. Description: Cytotoxicity against Sprague-Dawley rat calvarial osteoblasts assessed as reduction in cell viability at 0.000001 to 1 uM after 48 hrs by MTT assay. Type of data set: cell-based. Summed up:
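Osteoblasts came from pooled calvaria of 1-2-day-old Sprague-Dawley pups, isolated by sequential dispase/collagenase digestion. Cells were exposed to compound at 1 pM to 1 µM for 48 h, and viability was measured by MTT.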
For orientation: Tetrazolium assays rely on reduction of a dye to a coloured formazan, in cell work by metabolically active cells.

The nature of data set [2]: Increase in BMP2 mRNA expression in Sprague-Dawley rat calvarial osteoblasts at 100 pM by RT-PCR method relative to control. The class given is functional, Calvarial osteoblast. In outline:
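Primary calvarial osteoblasts were lysed in TRIzol after treatment, and total RNA was extracted. Transcripts were quantified by real-time PCR using the comparative CT (ΔΔCT) method.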

Data set [3] can be described thus: Increase in Runx2 mRNA expression in Sprague-Dawley rat calvarial osteoblasts at 100 pM by RT-PCR method relative to control. Type of data set: functional, Calvarial osteoblast.
For data set [4], the system named is Calvarial osteoblast. Description: Increase in Runx2 protein expression in Sprague-Dawley rat calvarial osteoblasts at 100 pM after 48 hrs by Western blot analysis. The class given is functional, cell-based. In outline: (§1)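 Rat calvarial osteoblasts (pooled 1–2-day pups, collagenase/dispase digests) at 60–70% confluence treated 48 h. Whole-cell lysates immunoblotted with primary antibody overnight at 4 °C, then HRP secondary, with ECL detection. Densitometry gives fold change normalized to β-actin versus untreated cells. Mean ± SEM of three independent experiments.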

In data set [5] the test system is Calvarial osteoblast. Description: Increase in BMP2 protein expression in Sprague-Dawley rat calvarial osteoblasts at 100 pM after 48 hrs by Western blot analysis. The class given is functional, cell-based. In outline: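 Rat calvarial osteoblasts at 60-70% confluence were treated 48 h. Whole-cell lysates were blotted, blocked in 5% milk, and probed with primary antibody overnight at 4 °C, then with HRP secondary and ECL detection. Densitometry was normalized to β-actin; fold change versus untreated cells, three independent experiments, mean ± SEM.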

The test system of data set [6] is Calvarial osteoblast. Description: Increase in OCN protein expression in Sprague-Dawley rat calvarial osteoblasts at 100 pM after 48 hrs by Western blot analysis. Type of data set: functional, cell-based. Summed up:
as §1

The test system of data set [7] is Calvarial osteoblast. Description: Induction of osteoblast proliferation in Sprague-Dawley rat calvarial osteoblasts at 0.000001 to 1 uM after 48 hrs BrdU incorporation assay. The class given is functional, cell-based. Summed up:
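2 × 10³ cells/well in duplicate plates, one for cell number and one for BrdU. Cells treated 48 h in differentiation medium, then BrdU added for a further 24 h. Fixed cells get anti-BrdU (1 h RT), then peroxidase secondary (30 min), TMB (30 min, dark), stop, read at 450 nm. Result given as BrdU(+) osteoblasts, % of total.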
In general terms: Incorporation of labelled thymidine or its analogues reports DNA synthesis.

The nature of data set [8]: Antioxidant activity assessed as DPPH radical scavenging activity at 1000 ug/ml after 30 mins by spectrophotometric method relative to control. Type of data set: functional. Summed up:
(§2)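 The compound was serially diluted from 1000 to 1.95 µg·ml⁻¹ and mixed 1:1 with DPPH in methanol. After 30 min at room temperature, absorbance was read at 517 nm. Scavenging (%) = [(Abc − Abs)/Abc] × 100, where Abc is DPPH without compound.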
For orientation: Loss of DPPH colour is used to gauge radical scavenging.

Data set [9] in a line: Antioxidant activity assessed as DPPH radical scavenging activity at 3.9 ug/ml after 30 mins by spectrophotometric method relative to control. Type of data set: functional. In outline:
as §2

The nature of data set [10]: Antioxidant activity assessed as SNP-induced nitric oxide free radical scavenging activity at 500 ug/ml after 150 mins by Griess reagent based method relative to control. The class given is functional. Summed up:
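Serial dilutions (1000 to 1.95 µg·ml⁻¹) were mixed with sodium nitroprusside (10 mM) and incubated 150 min. An equal volume of Griess reagent was added, and absorbance was read at 546 nm. Percentage scavenging was calculated relative to the control without compound.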

Data set [11] relates to Calvarial osteoblast. Description: Osteoprotective activity in Sprague-Dawley rat calvarial osteoblasts assessed as reduction in TNFalpha-induced apoptosis at 100 pM after 24 hrs by Annexin V/propidium iodide staining based FACS analysis relative to control. Also on record: scale not given: the % may be the effect or the level left. Type of data set: functional. Summed up:
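Osteoblasts at 50–60% confluence, serum-withdrawn 3 h. Then 24 h with TNFα in α-MEM with 0.5% FBS, with 10 nM E2 as comparator. Annexin-V-FITC/PI staining, analysed by flow cytometry.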

Data set [12] deals with Rattus norvegicus. Description: Antiosteoporotic activity in Sprague-Dawley rat model of OVX-induced bone loss assessed as protection against microarchitectural deterioration by measuring trabecular separation at 1 mg/kg, po via gavage for 12 weeks by microcomputed tomographic analysis (reference value: 1.31 +/- 0.06 millimeter). Type of data set: functional. Summed up: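 Adult female Sprague-Dawley rats were ovariectomized and left 12 weeks to become osteopenic. They then received 12 weeks of once-daily oral gavage (1% gum acacia vehicle) or subcutaneous estradiol, five days a week. Femurs were collected at sacrifice and scanned by micro-CT for BMD and trabecular microarchitecture. Ten rats per group; mean ± SEM.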

For data set [13], the system named is Rattus norvegicus. Description: Antiosteoporotic activity in Sprague-Dawley rat model of OVX-induced bone loss assessed as mineral apposition rate at 1 mg/kg, po via gavage for 12 weeks by microcomputed tomographic analysis (reference value: 0.169 +/- 0.004 umeter/day). The class given is functional. Summed up:
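Female Sprague-Dawley rats, 10-12 weeks old, ten per group, were ovariectomized and left 12 weeks for osteopenia. They were then dosed once daily by oral gavage for 12 weeks in 1% gum acacia vehicle. The estradiol arm received 100 µg·kg⁻¹ subcutaneously five days a week. Tetracycline and calcein were given intraperitoneally at 20 mg·kg⁻¹ each. Femur cross-sections (50 µm) were imaged by fluorescence microscopy for MAR and BFR.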

Data set [14] concerns Rattus norvegicus. Description: Antiosteoporotic activity in Sprague-Dawley rat model of OVX-induced bone loss assessed as increase in femoral bone strength by measuring stiffness at 1 mg/kg, po via gavage for 12 weeks by 3 point bending test (reference value: 122.07 +/- 12.18 N/mm). Type of data set: functional.
Data set [15] has as its system Rattus norvegicus. Description: Antiosteoporotic activity in Sprague-Dawley rat model of OVX-induced bone loss assessed as increase in femoral bone strength by measuring stiffness at 5 mg/kg, po via gavage for 12 weeks by 3 point bending test (reference value: 122.07 +/- 12.18 N/mm). The class given is functional.
Data set [16] deals with Rattus norvegicus. Description: Upregulation of BMP2 mRNA expression in femur bone of Sprague-Dawley rat model of OVX-induced bone loss at 1 to 5 mg/kg, po via gavage for 12 weeks by qPCR analysis. Type of data set: functional, organism-based. In outline: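 Ovariectomized female SD rats, osteopenic after 12 weeks, dosed orally once daily for 12 weeks (1.0 or 5.0 mg·kg⁻¹·day⁻¹, 1% gum acacia vehicle); sham and OVX vehicle groups included. Femurs collected at sacrifice for qRT-PCR, analysed by the ΔΔCT method.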

Data set [17] can be described thus: Toxicity in Sprague-Dawley rat model of OVX-induced bone loss assessed as uterine weight at 1 mg/kg, po via gavage for 12 weeks (reference value: 0.12 +/- 0.02 g). Type of data set: organism-based. As to conditions: in vivo, 2016 h.
Data set [18] can be described thus: Toxicity in Sprague-Dawley rat model of OVX-induced bone loss assessed as total uterine area at 1 mg/kg, po via gavage for 12 weeks (reference value: 0.11 +/- 0.003 mm2). The class given is organism-based. As to conditions: in vivo, 2016 h.
Data set [19] in a line: Toxicity in Sprague-Dawley rat model of OVX-induced bone loss assessed as luminal epithelial height at 1 mg/kg, po via gavage for 12 weeks (reference value: 27.29 +/- 0.96 umeter). The class given is organism-based. The note with it: in vivo, 2016 h.
Data set [20] in a line: Toxicity in Sprague-Dawley rat model of OVX-induced bone loss assessed as total uterine area at 5 mg/kg, po via gavage for 12 weeks (reference value: 0.11 +/- 0.003 mm2). The class given is organism-based. The note with it: in vivo, 2016 h.

Active and inactive are the calls of the source. The rule behind the calls is not given here.

Consider `CCOC(=O)c1cc2c([nH]c3ccccc32)c(C(c2nnnn2C(C)(C)C)N2CCN(C)CC2)n1` (stereo not given), for which the Activity result is “Non-Toxic” with Calvarial osteoblast [1]; 47.8% in data set [8]; 3.82% in data set [9]; 31.4% in [10]; 47% with Calvarial osteoblast [11]; 0.73 mm in the data set with Rattus norvegicus [12]. The Activity with Rattus norvegicus [13] was 1.062 micrometer/day; in the data set with Rattus norvegicus [14] it was 151.3 N/mm; in the data set with Rattus norvegicus [15], 146.6 N/mm; in data set [17] it was 0.13 g; in [18] it was 0.14 mm2; in data set [19], 3.7 um. Further, in data set [20], the Activity worked out at 0.13 mm2. In addition, the “fold change (FC)” value in data set [2] and in data set [3] was 1.8 - 4.6 in each case. Moreover, the outcome in the data set on Calvarial osteoblast [4], in the data set with Calvarial osteoblast [5], with Calvarial osteoblast [6], in the data set on Calvarial osteoblast [7] and in the data set on Rattus norvegicus [16] was Active.

For the origin of these results see ChEMBL document CHEMBL4325822, “Discovery of a tetrazolyl β-carboline with in vitro and in vivo osteoprotective activity under estrogen-deficient conditions” (Medchemcomm, 2018).
